# Source: ChEMBL document CHEMBL4765454, “Betulinic acid derived amides are highly cytotoxic, apoptotic and selective” (Eur J Med Chem, 2020)
# Active and inactive are the calls of the source. The rule behind the calls is not given here.
# Key:
# MCF7 = test: Cytotoxicity against human MCF7 cells assessed as reduction in cell viability incubated for 72 hrs by SRB assay; type: functional, cell-based; settings: Homo sapiens, MCF7, 72 h; read-out: EC50
# A-375 [1] = test: Cell cycle arrest in human A375 cells assessed as accumulation at subG1 phase measured after 24 hrs by propidium iodide staining based flow cytometry (reference value: 0.46%); type: functional
# A-375 [2] = test: Induction of apoptosis in human A375 cells assessed as early apoptotic cells at 3 uM measured after 48 hrs by Annexin V-FITC/propidium iodide staining based flow cytometry (reference value: 1.622%); type: functional
# A-375 [3] = test: Induction of apoptosis in human A375 cells assessed as necrotic cells at 3 uM measured after 24 hrs by Annexin V-FITC/propidium iodide staining based flow cytometry (reference value: 0.331%); type: functional
# A-375 [4] = test: Induction of apoptosis in human A375 cells assessed as late apoptotic cells at 3 uM measured after 24 hrs by Annexin V-FITC/propidium iodide staining based flow cytometry (reference value: 7.352%); type: functional
# A-375 [5] = test: Cell cycle arrest in human A375 cells assessed as accumulation at G1 phase measured after 48 hrs by propidium iodide staining based flow cytometry (reference value: 57.3%); type: functional
# A-375 [6] = test: Cell cycle arrest in human A375 cells assessed as accumulation at S phase measured after 48 hrs by propidium iodide staining based flow cytometry (reference value: 31.3%); type: functional
# A-375 [7] = test: Induction of apoptosis in human A375 cells assessed as necrotic cells at 3 uM measured after 48 hrs by Annexin V-FITC/propidium iodide staining based flow cytometry (reference value: 0.547%); type: functional
# A-375 [8] = test: Induction of apoptosis in human A375 cells assessed as viable cells at 3 uM measured after 24 hrs by Annexin V-FITC/propidium iodide staining based flow cytometry (reference value: 90.123%); type: functional; settings: read-out: Activity
# A2780 = test: Cytotoxicity against human A2780 cells assessed as reduction in cell viability incubated for 72 hrs by SRB assay; type: functional, cell-based; settings: Homo sapiens, A2780, 72 h; read-out: EC50
# [9] = Selectivity ratio of EC50 for mouse NIH3T3 cells to EC50 for human FaDu cells
# A-375 [10] = test: Cell cycle arrest in human A375 cells assessed as accumulation at G1 phase measured after 24 hrs by propidium iodide staining based flow cytometry (reference value: 44.59%); type: functional
# A-375 [11] = test: Induction of apoptosis in human A375 cells assessed as cell shrinkage at 3 uM measured after 48 hrs by microscopic analysis; type: functional, cell-based
# Summary of the method: (§1)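 A375 cells treated at 3.0, 4.8 or 6.2 µM and inspected by light microscopy after 24 h or 48 h. Cell number and morphology were scored for apoptotic features: shrinkage, strangulation and blebbing.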
# A-375 [12] = test: Induction of apoptosis in human A375 cells assessed as blebbing at 3 uM measured after 48 hrs by microscopic analysis; type: functional, cell-based; summary of the method: as §1
# A-375 [13] = test: Cell cycle arrest in human A375 cells assessed as accumulation at G2/M phase measured after 48 hrs by propidium iodide staining based flow cytometry (reference value: 10.83%); type: functional
# [14] = Selectivity ratio of EC50 for mouse NIH3T3 cells to EC50 for human MCF7 cells; type: toxicity; settings: NIH3T3 cells versus MCF7 cells, read-out: Ratio EC50
# A-375 [15] = test: Cell cycle arrest in human A375 cells assessed as accumulation at subG1 phase measured after 48 hrs by propidium iodide staining based flow cytometry (reference value: 0.57%); type: functional
# [16] = Selectivity ratio of EC50 for mouse NIH3T3 cells to EC50 for human HT-29 cells; type: toxicity; settings: NIH3T3 cells versus HT-29 cells, read-out: Ratio EC50
# A-375 [17] = test: Cell cycle arrest in human A375 cells assessed as accumulation at S phase measured after 24 hrs by propidium iodide staining based flow cytometry (reference value: 47.46%); type: functional
# FaDu = test: Cytotoxicity against human FaDu cells assessed as reduction in cell viability incubated for 72 hrs by SRB assay; type: functional, cell-based; settings: Homo sapiens, FaDu, 72 h; read-out: EC50
# A-375 [18] = test: Cell cycle arrest in human A375 cells assessed as accumulation at G2/M phase measured after 24 hrs by propidium iodide staining based flow cytometry (reference value: 7.48%); type: functional
# A-375 [19] = test: Cytotoxicity against human A-375 cells assessed as reduction in cell viability incubated for 72 hrs by SRB assay; type: functional, cell-based; settings: Homo sapiens, A-375, 72 h; read-out: EC50
# A-375 [20] = test: Induction of apoptosis in human A375 cells assessed as late apoptotic cells at 3 uM measured after 48 hrs by Annexin V-FITC/propidium iodide staining based flow cytometry (reference value: 5.108%); type: functional
# A-375 [21] = test: Induction of apoptosis in human A375 cells assessed as viable cells at 3 uM measured after 48 hrs by Annexin V-FITC/propidium iodide staining based flow cytometry (reference value: 92.723%); type: functional; settings: read-out: Activity
# HT-29 = test: Cytotoxicity against human HT-29 cells assessed as reduction in cell viability incubated for 72 hrs by SRB assay; type: functional, cell-based; settings: Homo sapiens, HT-29, 72 h; read-out: EC50
# A-375 [22] = test: Induction of apoptosis in human A375 cells assessed as early apoptotic cells at 3 uM measured after 24 hrs by Annexin V-FITC/propidium iodide staining based flow cytometry (reference value: 2.194%); type: functional
# NIH3T3 = test: Cytotoxicity against mouse NIH3T3 cells assessed as reduction in cell viability incubated for 72 hrs by SRB assay; type: cell-based; settings: Mus musculus, NIH3T3, 72 h; read-out: EC50
# A-375 [23] = test: Induction of apoptosis in human A375 cells assessed as strangulation at 3 uM measured after 48 hrs by microscopic analysis; type: functional, cell-based; summary of the method: as §1
# [24] = Selectivity ratio of EC50 for mouse NIH3T3 cells to EC50 for human A2780 cells; type: toxicity; settings: NIH3T3 cells versus A2780 cells, read-out: Ratio EC50
# A-375 [25] = test: Induction of apoptosis in human A375 cells at 3 uM measured after 24 hrs by microscopic analysis; type: functional, cell-based; summary of the method: as §1
smiles,measurement,setting,value
C=C(C)[C@@H]1CC[C@]2(C(=O)Nc3cncc4ccccc34)CC[C@]3(C)[C@H](CC[C@@H]4[C@@]5(C)CC[C@H](OC(C)=O)C(C)(C)[C@@H]5CC[C@]43C)[C@@H]12,EC50,MCF7,4650 nM
same,Activity,A-375 [1],2.38%
same,Activity,A-375 [2],44.309%
same,Activity,A-375 [3],0.351%
same,Activity,A-375 [4],9.649%
same,Activity,A-375 [5],41.85%
same,Activity,A-375 [6],34.84%
same,Activity,A-375 [7],1.115%
same,viability at 3 µM,A-375 [8],83.5%
same,EC50,A2780,2160 nM
same,Ratio EC50,[9],59.7
same,Activity,A-375 [10],61.06%
same,Activity,A-375 [11],Active
same,Activity,A-375 [12],Active
same,Activity,A-375 [13],0%
same,selectivity ratio,[14],29
same,Activity,A-375 [15],23.32%
same,selectivity ratio,[16],4.5
same,Activity,A-375 [17],36.56%
same,EC50,FaDu,2260 nM
same,Activity,A-375 [18],0%
same,EC50,A-375 [19],1480 nM
same,Activity,A-375 [20],21.382%
same,viability at 3 µM,A-375 [21],33.2%
same,EC50,HT-29,> 30000 nM
same,Activity,A-375 [22],8.551%
same,EC50,NIH3T3,> 135000 nM
same,Activity,A-375 [23],Active
same,selectivity ratio,[24],62.5
same,Activity,A-375 [25],Active
